In ChEMBL document CHEMBL1770091, “Synthesis and biological evaluation of benzyl styrylsulfonyl derivatives as potent anticancer mitotic inhibitors” (Bioorg Med Chem Lett, 2011):

Assays:
T47D [1] = assay: Cytotoxicity against human T47D cells after 72 hrs by MTT assay; format: functional
Outline: (§1)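 Standard 72-h MTT cytotoxicity assay, reported as GI50. Cancer lines were run alongside non-transformed MRC-5 lung fibroblasts.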

[2] = Cytotoxicity against human MDA468 cells after 72 hrs by MTT assay; format: functional; settings: MDA-MB-468, 72 h
Outline: (§2)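 MDA-468 cells were exposed to compound for 24, 48 or 72 h and growth inhibition was read by MTT assay. GI50 is the mean ± s.d. of three independent assays.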

HCT-116 = assay: Cytotoxicity against human HCT116 cells after 72 hrs by MTT assay; format: functional; settings: HCT-116, 72 h; outline: as §1
MCF7 [3] = assay: Cytotoxicity against human MCF7 cells after 72 hrs by MTT assay; format: functional; settings: MCF7, 72 h; outline: as §1
[4] = Cytotoxicity against human MRC5 cells after 72 hrs by MTT assay; format: cell-based; outline: as §1
[5] = Cytotoxicity against human MDA468 cells after 24 hrs by MTT assay; format: functional; settings: MDA-MB-468, 24 h; outline: as §2
[6] = Cytotoxicity against human MDA468 cells after 48 hrs by MTT assay; format: functional; settings: MDA-MB-468, 48 h; outline: as §2
[7] = Cell cycle arrest in human MDA468 cells assessed as accumulation at G2/M phase at 0.5 uM after 20 hrs by flow cytometry; format: functional, cell-based; settings: MDA-MB-468
Outline: (§3)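 Cells in exponential growth seeded at 4×10^5, incubated overnight at 37 °C in humidified 5% CO2, then exposed to compound for 20 h. Cells collected, washed once in cold PBS, resuspended in hypotonic fluorochrome solution, and analysed for cell-cycle distribution (% G2/M DNA content) by flow cytometry. Mean ± s.d. of three independent experiments; DMSO vehicle control.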

[8] = Cell cycle arrest in human MDA468 cells assessed as accumulation at G2/M phase at 1 uM after 20 hrs by flow cytometry; format: functional, cell-based; settings: MDA-MB-468; outline: as §3
MDA-MB-468 = assay: Induction of apoptosis in human MDA468 cells assessed as appearance of apoptotic bodies after 20 hrs by annexinV/propidium iodide staining; format: functional, cell-based
Outline: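 After overnight culture, 4×10^5 cells per well were treated with compound at 0.5, 1 and 10 μM for 20 h. Apoptosis was measured by annexin V/PI double staining and flow analysis, scored as early (annexin V-positive) plus late (annexin V- and PI-positive) apoptotic cells. Mean ± s.d. of three independent experiments versus DMSO vehicle control.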

MCF7 [9] = assay: Metabolic stability of the compound in human MCF7 cells at 1 uM; format: ADME, cell-based; settings: mcf7, 1 µM
MRC5 [10] = assay: Metabolic stability of the compound in human MRC5 cells at 1 uM; format: ADME, cell-based; settings: mrc5, 1 µM
T47D [11] = assay: Ratio of GI50 for human MRC5 cells to GI50 for human T47D cells
Outline: (§4)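 Selectivity was calculated as GI50 in non-transformed MRC-5 fibroblasts divided by GI50 in each cancer line. All GI50 values came from 72-h MTT assays.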

MRC5 [12] = assay: Ratio of GI50 for human MRC5 cells to GI50 for human MDA468 cells; outline: as §4
MRC5 [13] = assay: Ratio of GI50 for human MRC5 cells to GI50 for human HCT116 cells; outline: as §4
MRC5 [14] = assay: Ratio of GI50 for human MRC5 cells to GI50 for human MCF7 cells; outline: as §4

| Stability (MCF7 [9]) | Stability (MRC5 [10]) | Compound | GI50 (T47D [1]) | GI50 [2] | GI50 (HCT-116) | GI50 (MCF7 [3]) | GI50 at 72 h [4] | GI50 [5] | GI50 [6] | Activity [7] | Activity [8] | Activity (MDA-MB-468) | RatioGI50 (T47D [11]) | RatioGI50 (MRC5 [12]) | RatioGI50 (MRC5 [13]) | RatioGI50 (MRC5 [14]) |
| --- | --- | --- | --- | --- | --- | --- | --- | --- | --- | --- | --- | --- | --- | --- | --- | --- |
|  |  | COc1ccc(CS(=O)(=O)CC(=O)Nc2c(C)cc(C)cc2C)cc1N | > 30 µM | > 30 µM | > 30 µM | > 30 µM | > 30 µM |  |  |  |  |  |  |  |  |  |
|  |  | COc1ccc(CS(=O)(=O)CC(=O)Nc2ccccc2)cc1N | > 30 µM | > 30 µM | > 30 µM | > 30 µM | > 30 µM |  |  |  |  |  |  |  |  |  |
|  |  | COc1ccc(CS(=O)(=O)CC(=O)Nc2c(C)cc(C)cc2C)cc1[N+](=O)[O-] | > 30 µM | > 30 µM | 7.91 µM | > 30 µM | 28 µM |  |  |  |  |  |  |  |  |  |
|  |  | COc1ccc(OC)c(NC(=O)CS(=O)(=O)Cc2ccc(OC)c([N+](=O)[O-])c2)c1 | > 30 µM | > 30 µM | > 30 µM | > 30 µM | > 30 µM |  |  |  |  |  |  |  |  |  |
|  |  | COc1cc(OC)c(/C=C/S(=O)(=O)Cc2ccc(OC)c([N+](=O)[O-])c2)c(OC)c1 |  |  | 0.66 µM | 0.88 µM | 2.91 µM |  |  |  |  |  |  |  |  |  |
|  |  | COc1ccc(CS(=O)(=O)/C=C/c2ccc(OC)c(OC)c2OC)cc1[N+](=O)[O-] | > 30 µM | 21.9 µM | 27.9 µM | > 30 µM | > 30 µM |  |  |  |  |  |  |  |  |  |
|  |  | COc1cc(/C=C/S(=O)(=O)Cc2ccc(OC)c([N+](=O)[O-])c2)cc(OC)c1 | > 30 µM | 16.5 µM | > 30 µM | > 30 µM | > 30 µM |  |  |  |  |  |  |  |  |  |
| Stable | Stable | COc1cc(OC)c(/C=C/[S+]([O-])Cc2ccc(OC)c(N)c2)c(OC)c1 (configuration not stated) | 0.06 µM | < 0.01 µM | < 0.01 µM | < 0.01 µM | > 30 µM | 0.559 µM | 0.137 µM | 77% | 85% | Dose-dependent effect |  |  |  |  |
|  |  | COc1ccc(CS(=O)(=O)/C=C/c2c(OC)cccc2OC)cc1N | 0.05 µM | 0.06 µM | 0.02 µM | 0.04 µM | 17.1 µM |  |  |  |  |  | <280 | <280 | <280 | <280 |
|  |  | COc1cc(OC)c(/C=C/S(=O)(=O)Cc2ccc(OC)c(NC(C)=O)c2)c(OC)c1 |  |  | 0.15 µM | 0.35 µM | 0.81 µM |  |  |  |  |  |  |  |  |  |
|  |  | COc1ccc(CS(=O)(=O)/C=C/c2c(OC)cccc2OC)cc1[N+](=O)[O-] | > 30 µM | 5.46 µM | 10.2 µM | 13.7 µM | > 30 µM |  |  |  |  |  |  |  |  |  |
| Stable | Stable | COc1cc(OC)c(/C=C/S(=O)(=O)Cc2ccc(OC)c(NCC(=O)O)c2)c(OC)c1 [RIGOSERTIB] | < 0.01 µM | 0.02 µM | 0.05 µM | 0.05 µM | 0.71 µM | 0.601 µM | 0.302 µM | 58% | 84% | Dose-dependent effect |  |  |  |  |
|  |  | COc1cc(OC)c(NC(=O)CS(=O)(=O)Cc2ccc(OC)c([N+](=O)[O-])c2)c(OC)c1 | > 30 µM | > 30 µM | 18.8 µM | > 30 µM | > 30 µM |  |  |  |  |  |  |  |  |  |
|  |  | COc1ccc(CS(=O)(=O)CC(=O)Nc2ccccc2)cc1[N+](=O)[O-] | > 30 µM | > 30 µM | > 30 µM | > 30 µM | > 30 µM |  |  |  |  |  |  |  |  |  |
|  |  | COc1cc(/C=C/S(=O)(=O)Cc2ccc(OC)c(N)c2)cc(OC)c1 | 0.53 µM | 0.52 µM | 0.54 µM | 0.49 µM | > 30 µM |  |  |  |  |  | <80 | <80 | <80 | <80 |
|  |  | COc1cc(OC)c(/C=C/S(=O)(=O)Cc2ccc(OC)c(N)c2)c(OC)c1 |  | 0.03 µM | < 0.01 µM | < 0.01 µM | 0.08 µM |  |  |  |  |  |  |  |  |  |
|  |  | COc1ccc(CS(=O)(=O)/C=C/c2ccc(OC)c(OC)c2OC)cc1N | 5.9 µM | 3.48 µM | 5.31 µM | 5.95 µM | > 30 µM |  |  |  |  |  |  |  |  |  |
